Screening results (PubChem)
MrgX1 antag = antagonists of human MrgX1 receptor, primary screen, HEK293 cells, Fluo-4 calcium flux. Mas-related G-protein coupled receptor member X1 (Homo sapiens), Q96LB2. BAM8-22 antagonism; stronger effect = lower value. B-score at 10 µM. actives 1.3% (n = 310,000). AID 588676, 2011;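 active means calcium-response B-score plate-corrected more than 3 library SD below zero, starting fluorescence within 5 deviations, no agonist response on first addition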;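 further: peak minus trough fluorescence over baseline after final BAM8-22 challenge near maximal dose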
Target sequence (Q96LB2 whole entry, looked up): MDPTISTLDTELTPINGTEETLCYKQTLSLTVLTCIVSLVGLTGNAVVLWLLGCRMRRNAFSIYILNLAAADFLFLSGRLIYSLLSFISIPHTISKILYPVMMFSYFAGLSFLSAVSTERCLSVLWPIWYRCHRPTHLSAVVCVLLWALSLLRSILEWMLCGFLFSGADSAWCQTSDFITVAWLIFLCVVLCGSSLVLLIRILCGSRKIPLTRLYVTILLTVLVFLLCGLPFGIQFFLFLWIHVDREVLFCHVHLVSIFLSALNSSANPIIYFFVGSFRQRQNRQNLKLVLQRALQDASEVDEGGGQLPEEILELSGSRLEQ
MrgX1 PAM = positive allosteric modulators of MrgX1, primary screen, HEK293 cells, Fluo-4 calcium flux; Mas-related G-protein coupled receptor member X1 (Homo sapiens), Q96LB2; FDSS; stronger effect = higher value; B-score at 10 µM; actives 0.63% (n = 310,000);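 active means plate-corrected calcium response at least 3 library SD above typical, normal starting fluorescence, not activating the receptor alone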;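 further: compound read alongside a low EC10 to EC30 dose of BAM8-22 agonist; peak minus trough fluorescence over baseline measured at the second addition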
RGS4 pot = RGS4 potentiators or activators, primary screen, cell-based, HEK293 M3R inducible RGS4, calcium flux; carbachol calcium flux Fluo4; stronger effect = lower value; AID 463111, 2010; B-score at 10 µM; actives 0.92% (n = 310,000);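 active means B-score of the integrated calcium signal more than 4 SD below the library mean, with starting fluorescence not abnormally high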;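 further: negative B-score means reduced calcium response which marks RGS4 activation or potentiation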
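Material: M3R-expressing HEK293 line, RGS4 induced by doxycycline | Schedule: Overnight RGS4 induction, 30 min dye load 37 °C, 20 min compound RT | Measured by: Fluo4 fluorescence kinetic imaging of calcium | Read-out: Integrated calcium ratio converted to B score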
RGS4 block = RGS4 inhibitors, primary screen, cell-based, HEK293 M3R inducible RGS4, calcium flux; Fluo-4 calcium flux; stronger effect = higher value; triggered by carbachol at its EC20; AID 463165, 2010; Regulator of G-protein signaling 4 (Homo sapiens), P49798; actives 0.45% (n = 310,000); B-score at 10 µM;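 active means B-score, a plate-corrected calcium signal, over three deviations above library mean, with baseline fluorescence within five deviations of library mean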;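 further: RGS4 expression induced by doxycycline in cells with stable M3 receptor; B-score is computed from the integrated fluorescence ratio over baseline after carbachol; higher B-score means a larger calcium signal and so more RGS4 inhibition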
Target sequence (P49798 whole entry, looked up): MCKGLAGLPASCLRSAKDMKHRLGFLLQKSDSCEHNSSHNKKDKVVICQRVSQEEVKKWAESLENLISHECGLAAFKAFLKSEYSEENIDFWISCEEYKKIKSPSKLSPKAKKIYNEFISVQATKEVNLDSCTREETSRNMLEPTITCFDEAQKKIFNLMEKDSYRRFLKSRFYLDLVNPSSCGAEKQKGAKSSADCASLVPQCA
MrgX1 agonist = agonists of human MrgX1 receptor, primary screen, HEK293 cells, Fluo-4 calcium flux | Mas-related G-protein coupled receptor member X1 (Homo sapiens), Q96LB2 | Fluo-4 calcium fluorescence, agonist mode; stronger effect = higher value | B-score at 10 µM | actives 0.44% (n = 310,000) | AID 588627, 2011;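 active means calcium response B-score plate-corrected fluorescence ratio at least 3 library SD, with starting fluorescence B-score inside 5 SD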
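System: HEK293 cells stably expressing human MrgX1 receptor; Dosing: test compound in the initial addition of three; Schedule: overnight plating, then 30 min 37 °C plus 30 min room-temperature dye loading; Detection: kinetic calcium dye fluorescence, Fluo-4 NW; Controls: per-plate positive and negative controls for Z′ factor.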
RGS4 block valid = enhanced carbachol calcium response, M3R/RGS4 cells, RGS4 inhibitor project, cell-based, validation screen, HEK293 M3R/RGS4, calcium flux. carbachol calcium Fluo-4 fluorescence; carbachol added at its EC20; 0 = buffer wells, 100 = carbachol control. calcium response, % at 10 µM. actives 65% (n = 1,700). shares compounds with RGS4 block;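 active means duplicate-averaged calcium response above the buffer-only control mean plus 5 SD of those controls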;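 further: integrated fluorescence ratio F max minus min over baseline F0; higher response in RGS4-induced cells means RGS4 inhibition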
M3R Ca ctr = carbachol calcium response in non-induced M3R cells, confirmation, counter-screen for RGS4 inhibitor project, cell-based, HEK293 M3R; activity (percent), % at 10 µM; actives 20% (n = 1,900); AID 493000, 2010; shares compounds with RGS4 block; carbachol calcium Fluo-4; submaximal (EC20) carbachol stimulus; buffer wells 0%, carbachol control wells 100%; call rule not given here;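 further: RGS4 induction absent so cells express M3R without RGS4; higher means more calcium signal and flags a non-specific hit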
M3R basal Ca ctr = second counter-screen for RGS4 inhibitors: non-induced cells without carbachol | shares compounds with RGS4 block | HEK293 M3R/RGS4 non-induced, Fluo-4 calcium, no carbachol; normalised: buffer wells 0%, carbachol wells 100% | calcium response (agonist-mode artifact), % at 10 µM | actives 22% (n = 1,900) | AID 493001;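 active means duplicate-averaged calcium rise in uninduced cells above buffer wells' mean plus 5 SD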
Numbers without * were called inactive; i = inactive; . = no result shown. Sampled rows, rich in hits. Any-hit rate of the full collection: about 3.5%.

SMILES | MrgX1 antag | MrgX1 PAM | RGS4 pot | RGS4 block | MrgX1 agonist | RGS4 block valid | M3R Ca ctr | M3R basal Ca ctr
Cc1cc2cc(C(c3nnnn3Cc3ccco3)N3CCc4ccccc43)c(=O)[nH]c2cc1C (stereo not drawn) | i | i | i | 5.3* | i | 13%* | i | i
Cc1ccccc1NC(=O)C1c2ccccc2Oc2ccccc21 | i | i | i | i | i | . | . | .
Cc1cccc2c1cnn2C(=O)Nc1ccccc1Cl | i | i | i | i | i | . | . | .
Cc1ccc(-c2cn(-c3ccccc3)c(SCC(N)=O)n2)cc1C | i | i | i | 4.7* | i | 9.5%* | i | i
COC(=O)c1ccc(OC)c(OC)c1Cl | i | i | i | 5.8* | i | 5.5%* | i | i
O=C1c2[nH]nc(-c3ccccc3O)c2C(c2cccc(Cl)c2)N1Cc1ccco1 (stereo not drawn) | i | i | i | 8.1* | i | 25%* | i | i
COc1ccc(-c2csc(NC(=O)c3c(OC)cccc3OC)n2)cc1 | i | i | i | 5.5* | i | 16%* | 30%* | i
COc1ccc(/C=C\C(=O)c2c(O)ccc3c(C)cc(=O)oc23)cc1OC | i | i | i | 6.7* | i | 8.0%* | i | i
O=C1C2C(C(=O)N1/N=C/c1ccc(N3CCCCC3)o1)C1C=CC2C12CC2 (stereo not drawn) | i | i | i | i | i | . | . | .
Cc1nn2cnnc2c(C)c1Cc1ccc(Cl)cc1 | i | i | i | i | i | . | . | .
CCCOc1ncnc2c1[nH]c1ccccc12 | i | i | i | i | i | . | . | .
CCOCCCNC(=O)CN1C(=O)CSc2ccc(S(=O)(=O)N3CCOCC3)cc21 | i | i | i | i | i | i | i | i
Cc1ccc(S(=O)(=O)N2[C@@H](c3ccc(F)cc3)C(C(=O)O)=CC[C@H]2c2cccc(C)c2)cc1 | i | i | . | . | i | . | . | .
Clc1ccc2[nH]c3c(c2c1)CCc1cn[nH]c1-3 | i | i | i | 11* | i | 75%* | 40%* | 27%*
COc1ccc(C(=O)/C=C/c2ccc(O)cc2)c(O)c1CC=C(C)C | i | i | i | 6.4* | i | 19%* | i | i
Cn1nc(C(=O)Nc2ccc(S(=O)(=O)Nc3ncccn3)cc2)ccc1=O | i | i | i | i | i | . | . | .
CCn1c(=O)c([N+](=O)[O-])c(N2CCN(Cc3ccc4c(c3)OCO4)CC2)c2ccccc21 | i | i | i | i | i | . | . | .
CC(OC(=O)c1ccc(NS(=O)(=O)c2ccc3[nH]c(=O)[nH]c3c2)cc1)C(=O)Nc1ccc(Cl)cc1 (stereo not drawn) | i | i | i | i | i | i | i | i
Cc1ccccc1OCCNc1cc(N2CCCCC2)ccc1[N+](=O)[O-] | i | i | i | i | i | i | i | i
Cc1cc(SCC(=O)c2ccc3c(c2)OCO3)nc2ccccc12 | i | i | i | i | i | . | . | .
Cc1ccc(C(=O)/C=C\C(=O)c2ccc(C)cc2)cc1 | i | i | i | i | i | i | i | i
COc1ccc(-c2nc(C)sc2CC(=O)O)cc1OC | i | i | i | i | i | . | . | .
CCOC(=O)c1ccccc1NC(=O)Cn1cnc2c(oc3ccccc32)c1=O | i | i | i | i | i | . | . | .
COc1ccc(CNc2oc(COc3ccccc3)nc2C#N)cc1 | i | i | i | i | i | . | . | .
Cc1cc(=O)[nH]c(SCC(=O)Nc2nc(-c3ccccc3)cs2)n1 | i | i | i | i | i | . | i | i
SMILES | MrgX1 antag | MrgX1 PAM | RGS4 pot | RGS4 block | MrgX1 agonist | RGS4 block valid | M3R Ca ctr | M3R basal Ca ctr
CCC(Sc1nc(C)cc(C)n1)C(=O)Nc1nccs1 (stereo not drawn) | i | i | i | i | i | . | . | .
CN(CCOC(=O)c1ccc2c(c1)OCCO2)Cc1ccccc1 | i | i | i | i | i | . | . | .
COc1ccc2nc(-c3ccco3)c(-c3ccco3)nc2c1 | i | i | i | 5.8* | i | i | i | 32%*
CC1(C)CC(=O)C(C(C2=C(O)CC(C)(C)CC2=O)c2ccco2)C(=O)C1 (stereo not drawn) | i | i | i | 7* | i | 22%* | i | i
C=CCn1c(SC(C)CC)nc(O)cc1=O (stereo not drawn) | i | i | i | 4.8* | i | i | i | i
COc1ccc(NC(=O)CC2C(=O)N(c3ccc(Cl)cc3)C(=S)N2NC(=O)c2cccc(F)c2)cc1 (stereo not drawn) | i | i | i | i | i | . | . | .
COC(=O)c1ccc(COc2ccccc2/C=C(\C#N)C(=O)Nc2ccc(C)cc2C)cc1 | i | i | i | i | i | i | i | i
O=C1N=C2SCCN2/C1=C\c1ccc(Cl)cc1 | i | i | i | 25* | i | 85%* | i | i
COc1ccc(N(Cc2cc3ccc(C)cc3[nH]c2=O)C(=O)c2ccco2)cc1 | i | i | i | i | i | i | i | i
